Results from ChEMBL document CHEMBL1146568, “Xanthones and benzophenones from the stems of Garcinia multiflora” (J Nat Prod, 2003).

Columns and labels:
[1] = Toxicity against brine shrimp; type: organism-based; details: artemia, in vivo; read-out: LD50 (the source's name)
[2] = system: Radical scavenging activity; assay: Antioxidant activity assessed as DPPH radical scavenging activity; type: functional
Summary of the method: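 Test sample in EtOH mixed with a 0.1 mM DPPH solution in EtOH (concentration before mixing). Absorbance read at 517 nm after 20 min. Scavenging taken as the drop in DPPH absorbance, expressed as a percentage of a DPPH control without sample. Catechin served as the positive control.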

| SMILES | LC50 [1] [µM] | IC50 [2] [µM] |
| --- | --- | --- |
| O=C(c1cccc(O)c1)c1c(O)cc(O)cc1O | > 100 | 66.3 |
| COc1cc(O)cc(O)c1C(=O)c1ccc(O)c(O)c1 | > 100 | 7.8 |
| COc1ccc2cc3[n+](cc2c1OC)CCc1cc2c(cc1-3)OCO2 [BERBERINE CHLORIDE] | 67 | – |
| Oc1cc(O)c2c(c1)OC(c1ccc(O)c(O)c1)C(O)C2 (configuration not stated) [CATECHIN] | – | 2.53 |
| CC(C)=CCC/C(C)=C/CC1(CC=C(C)C)C(=O)C(O)=Cc2oc3cc(O)cc(O)c3c(=O)c21 (configuration not stated) [GARCINIANONE A] | 7.7 | 107 |
| CC(C)=CCC/C(C)=C\CC1(CC=C(C)C)C(=O)C(O)=Cc2oc3cc(O)cc(O)c3c(=O)c21 (configuration not stated) [GARCINIANONE B] | 25.8 | 145 |
| O=C(c1ccc(O)c(O)c1)c1c(O)cc(O)cc1O [MACLURIN] | 43.1 | 5.3 |
